Measurements collected from several papers.
Lines come from different studies, so protocols differ.
SIRT1: NAD-dependent protein deacetylase sirtuin-1 (SIRT1, Homo sapiens, UniProt Q96EB6)
STAT5B SH2: Signal transducer and activator of transcription 5B, SH2 (STAT5B, Homo sapiens, UniProt P51692)
XDH: Xanthine dehydrogenase/oxidase (XDH, Bos taurus, UniProt P80457)
SPHK2: Sphingosine kinase 2 (SPHK2, Homo sapiens, UniProt Q9NRA0)
SLC7A5: Large neutral amino acids transporter small subunit 1 (SLC7A5, Homo sapiens, UniProt Q01650)

Ic1cccc2cnccc12 gave an inhibition of 7% (Alpha-1B adrenergic receptor (Adra1b, Rattus norvegicus, UniProt P15823); ligand displacement; radioligand; 10 µM).
O=C1CC(CCc2ccccc2)Oc2c(Br)cc(Cl)cc21 (centres unmarked) gave an inhibition of 6.9% (SIRT1; enzyme activity; inhibitor; fluorescence; 200 µM).
The inhibition of O=C(O)Cc1ccccc1OP(=O)(O)O is reported as 39% (STAT5B SH2; ligand displacement; FP; 100 µM).
With O=C1C=C(c2ccc(O)c(O)c2)CO1 the inhibition was 17.2% (XDH; enzyme activity; inhibitor; absorbance; 100 µg/mL).
For CCCCCCCCNC(=S)NCCCC[C@H](NS(C)(=O)=O)C(=O)N[C@H](C)C(=O)N[C@@H](CCCNC(=N)N)C(N)=O, the inhibition was 71% (SIRT1; enzyme activity; inhibitor; 10 µM).
With CCCCCC1CC(=O)c2cccc(Br)c2O1 (centres unmarked) the inhibition was 7.1% (SIRT1; enzyme activity; inhibitor; fluorescence; 200 µM).
With O=C1CC(CCNC(=S)NCCCC[C@H](NS(=O)(=O)c2cccc(F)c2)C(=O)N[C@@H](Cc2c[nH]c3ccccc23)C(=O)NC2CCC2)=NO1 the inhibition was 22% (SIRT1; enzyme activity; inhibitor; 10 µM).
CSSc1ccccc1C(=O)O gave an inhibition of 93% (Procathepsin L (CTSL, Homo sapiens, UniProt P07711); enzyme activity; inhibitor; fluorescence; 20 µM).
CC(C)(C)C(=O)OCOP(=O)(Cc1ccccc1CP(=O)(OCOC(=O)C(C)(C)C)OCOC(=O)C(C)(C)C)OCOC(=O)C(C)(C)C gave an inhibition of -1% (STAT5B SH2; ligand displacement; FP; 100 µM).
The inhibition of O=C(O)c1ccc(O)cc1 is reported as 14.7% (XDH; enzyme activity; inhibitor; absorbance; 100 µg/mL).
CCCCCCCCCCCCNC(=S)NCCCC[C@H](NC(=O)C1CCCCC1)C(=O)N[C@H](C)C(=O)N[C@@H](CCCNC(=N)N)C(N)=O has an inhibition of 44% (SIRT1; enzyme activity; inhibitor; 1 µM).
The inhibition of CCCCCCCC1CC(=O)c2cc(Cl)cc(Br)c2O1 (centres unmarked) is reported as 7.5% (SIRT1; enzyme activity; inhibitor; fluorescence; 200 µM).
The inhibition of O=C(CO)c1ccc(O)c(O)c1 is reported as 43.3% (XDH; enzyme activity; inhibitor; absorbance; 200 µg/mL).
The inhibition of Cn1c(CNC(=S)NCCCC[C@H](NS(=O)(=O)c2cccc(F)c2)C(=O)N[C@@H](Cc2c[nH]c3ccccc23)C(=O)NC2CCC2)n[nH]c1=S is reported as 89% (SIRT1; enzyme activity; inhibitor; 30 µM).
OCCc1ccc(O)c(O)c1 gave an inhibition of 7.3% (XDH; enzyme activity; inhibitor; absorbance; 100 µg/mL).
C[C@@H](NC(=O)[C@H](CCCCNC(=O)C(F)(F)F)NS(C)(=O)=O)C(=O)N[C@@H](CCCNC(=N)N)C(N)=O has an inhibition of 14% (SIRT1; enzyme activity; inhibitor; 100 µM).
The inhibition of [H]/N=C(/N)N1CCC[C@H]1c1nc(-c2ccc(OCCC=CCCC)c(C(F)(F)F)c2)no1 is reported as 56% (SPHK2; enzyme activity; inhibitor; radiometric; 0.3 µM).
With CCCCCC1CC(=O)c2cc(C)cc(C)c2O1 (centres unmarked) the inhibition was 3.2% (SIRT1; enzyme activity; inhibitor; fluorescence; 200 µM).
OCCc1ccc(O)cc1 gave an inhibition of 7.9% (XDH; enzyme activity; inhibitor; absorbance; 100 µg/mL).
The inhibition of N=C(N)N1CCC[C@H]1c1nc(-c2ccc(CCC3CCCC3)c(C(F)(F)F)c2)no1 is reported as 25% (SPHK2; enzyme activity; inhibitor; radiometric; 0.3 µM).
For COc1cc(-c2cc(-c3ccc(N4CCNCC4)cc3)cnc2N)cc(OC)c1OC, the inhibition was 90% (Platelet-derived growth factor receptor alpha (PDGFRA, Homo sapiens, UniProt P16234, D842V); enzyme activity; inhibitor; 1 µM).
CCCCCCCCCCCCNC(=S)NCCCC[C@H](NC(=O)OCc1ccccc1)C(=O)N[C@@H](Cc1c[nH]c2ccccc12)C(=O)N[C@@H](CCC(=O)O)C(N)=O has an inhibition of 28% (SIRT1; enzyme activity; inhibitor; 1 µM).
NC(CCOC(=O)c1ccccc1)C(=O)O (centres unmarked) has an inhibition of 11% (SLC7A5; transporter uptake; inhibitor; radiometric; 200 µM).
CS(=O)(=O)Nc1cccc(-c2csc(NC(=O)CSc3nc4nccnc4c(=O)n3CCc3ccccc3)n2)c1 has an inhibition of -12% (SPHK2; enzyme activity; inhibitor; 10 µM).
The inhibition of N[C@@H](Cc1ccc(OC(=O)c2ccccc2)cc1)C(=O)O is reported as 49% (SLC7A5; transporter uptake; inhibitor; radiometric; 200 µM).
For CCOCCOCCNC(=S)NCCCC[C@H](NS(C)(=O)=O)C(=O)N[C@H](C)C(=O)N[C@@H](CCCNC(=N)N)C(N)=O, the inhibition was 12% (SIRT1; enzyme activity; inhibitor; 100 µM).
CCCC1CC(=O)c2cc(Cl)cc(Br)c2O1 (centres unmarked) has an inhibition of 6.4% (SIRT1; enzyme activity; inhibitor; fluorescence; 200 µM).
With N=C(N)N1CCC[C@H]1c1nc(-c2ccc(CCc3ccc(C(F)(F)F)cc3)c(C(F)(F)F)c2)no1 the inhibition was 59% (SPHK2; enzyme activity; inhibitor; radiometric; 0.3 µM).
CCCCCC1CCc2cc(Cl)cc(Br)c2O1 (centres unmarked) gave an inhibition of -5.2% (SIRT1; enzyme activity; inhibitor; fluorescence; 200 µM).
For CCCc1ccc(CCc2ccc(-c3noc([C@@H]4CCCN4C(=N)N)n3)cc2C(F)(F)F)cc1, the inhibition was 65% (SPHK2; enzyme activity; inhibitor; radiometric; 0.3 µM).
For NC(CNC(=O)c1ccccc1)C(=O)O (centres unmarked), the inhibition was 4.6% (SLC7A5; transporter uptake; inhibitor; radiometric; 200 µM).
[H]/N=C(\N)N1CCC[C@H]1c1nc(-c2ccc(OCC=Cc3ccccc3C(F)(F)F)c(C(F)(F)F)c2)no1 has an inhibition of 0% (SPHK2; enzyme activity; inhibitor; radiometric; 0.3 µM).
CCCCCCCCCCCCNC(=S)NCCCC[C@H](NC(=O)OCc1ccccc1)C(=O)N[C@@H](Cc1c[nH]c2ccccc12)C(=O)N[C@@H](CC(N)=O)C(N)=O gave an inhibition of 29% (SIRT1; enzyme activity; inhibitor; 10 µM).
CCCCCC1CC(=O)c2cc(OC)ccc2O1 (centres unmarked) has an inhibition of 10.3% (SIRT1; enzyme activity; inhibitor; fluorescence; 200 µM).
With COc1ccc(CCc2ccc(-c3noc([C@@H]4CCCN4C(=N)N)n3)cc2C(F)(F)F)cc1 the inhibition was 45% (SPHK2; enzyme activity; inhibitor; radiometric; 0.3 µM).
With CC(C)CCn1c(SCC(=O)Nc2ccccc2C(F)(F)F)nc2nccnc2c1=O the inhibition was under 20% (Phosphatidylinositol 4-kinase beta (PI4KB, Homo sapiens, UniProt Q9UBF8); enzyme activity; inhibitor; 10 µM).
N=C(N)N1CCC[C@H]1c1nc(-c2ccc(CCC3CC3)c(C(F)(F)F)c2)no1 gave an inhibition of 32% (SPHK2; enzyme activity; inhibitor; radiometric; 0.3 µM).
NC(CCCNC(=O)c1ccccc1)C(=O)O (centres unmarked) has an inhibition of 54% (SLC7A5; transporter uptake; inhibitor; radiometric; 200 µM).
For CCCCCCCCCCCCNC(=S)NCCCC[C@H](NC(=O)OCc1ccccc1)C(=O)N[C@@H](C)C(=O)N[C@@H](CCCNC(=N)N)C(N)=O, the inhibition was 61% (SIRT1; enzyme activity; inhibitor; 1 µM).
The inhibition of O=C(O)c1ccc(O)c(O)c1 is reported as 20.8% (XDH; enzyme activity; inhibitor; absorbance; 200 µg/mL).
CCCCCC=CCOc1ccc(-c2noc([C@@H]3CCCN3C(=N)N)n2)cc1C(F)(F)F (mixture of isomers) has an inhibition of 40% (SPHK2; enzyme activity; inhibitor; radiometric; 0.3 µM).
Oc1ncnc2[nH]ncc12 has an inhibition of 97% (XDH; enzyme activity; inhibitor; absorbance; 25 µg/mL).
With CCCCCC1CC(=O)c2cc([N+](=O)[O-])ccc2O1 (centres unmarked) the inhibition was 4.7% (SIRT1; enzyme activity; inhibitor; fluorescence; 200 µM).
With N[C@@H](Cc1cccc(C(=O)Oc2ccccc2)c1)C(=O)O the inhibition was 85% (SLC7A5; transporter uptake; inhibitor; radiometric; 200 µM).
O=Cc1c[nH]c2ccccc12 has an inhibition of 13.1% (XDH; enzyme activity; inhibitor; absorbance; 200 µg/mL).
CCCCCCCCCCCCCC(=O)NNCCC[C@H](NC(=O)OCc1ccccc1)C(=O)N[C@@H](Cc1c[nH]c2ccccc12)C(=O)NC(C)C has an inhibition of 10% (SIRT1; enzyme activity; inhibitor; 100 µM).
O=C(NC1CCC1)[C@H](Cc1c[nH]c2ccccc12)NC(=O)[C@H](CCCCNC(=S)NCc1cc(O)no1)NS(=O)(=O)c1cccc(F)c1 has an inhibition of 49% (SIRT1; enzyme activity; inhibitor; 30 µM).
